Laboratory results reported in ChEMBL document CHEMBL1177688, “Synthesis of novel pyrazolic analogues of chalcones and their 3-aryl-4-(3-aryl-4,5-dihydro-1H-pyrazol-5-yl)-1-phenyl-1H-pyrazole derivatives as potential antitumor agents” (2010).

Key:
Type in all cases: functional
[1] = test system: DU-145; assay: Antiproliferative activity against human DU145 cells after 48 hrs by SRB assay; settings: DU-145, 48 h, read-out: LC50 (the source's name)
In short: (§1)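 NCI 60-cell-line human tumour panel, secondary five-dose screen. Compounds tested at 100, 10, 1.0, 0.1 and 0.01 µM with 48 h continuous exposure. Cell growth was estimated by sulforhodamine B protein staining. GI50 is the concentration giving a 50% reduction in net protein increase relative to untreated control cells over the incubation. TGI and LC50 were also derived.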

[2] = test system: EKVX; assay: Antiproliferative activity against human EKVX cells after 48 hrs by SRB assay; settings: for CC50: read-out: LC50 (the source's name); in short: as §1
[3] = test system: SF-539; assay: Antiproliferative activity against human SF539 cells after 48 hrs by SRB assay; settings: SF-539, 48 h
In short: (§2)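 NCI 60-cell human tumour line panel. Continuous 48 h drug exposure at five concentrations (100, 10, 1.0, 0.1, 0.01 µM). Cell growth estimated by sulforhodamine B protein staining. GI50 = concentration giving 50% reduction in net protein increase versus control cells over the incubation. LC50 = molar concentration killing 50% of cells.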

[4] = test system: SK-MEL-28; assay: Antiproliferative activity against human SK-MEL-28 cells after 48 hrs by SRB assay; settings: SK-MEL-28, 48 h, read-out: LC50 (the source's name); in short: as §1
[5] = test system: NCI/ADR-RES; assay: Antiproliferative activity against human NCI/ADR-RES cells after 48 hrs by SRB assay; in short: as §2
[6] = test system: UACC-257; assay: Antiproliferative activity against human UACC257 cells after 48 hrs by SRB assay; settings: UACC-257, 48 h; in short: as §1
[7] = test system: A498; assay: Antiproliferative activity against human A498 cells after 48 hrs by SRB assay; settings: A498, 48 h; for CC50: read-out: LC50 (the source's name); in short: as §1
[8] = test system: UO-31; assay: Antiproliferative activity against human UO31 cells after 48 hrs by SRB assay; settings: UO-31, 48 h; for CC50: read-out: LC50 (the source's name); in short: as §1
[9] = test system: SK-OV-3; assay: Antiproliferative activity against human SKOV3 cells after 48 hrs by SRB assay; settings: SK-OV-3, 48 h; for CC50: read-out: LC50 (the source's name); in short: as §1
[10] = test system: HCC 2998; assay: Antiproliferative activity against human HCC2998 cells after 48 hrs by SRB assay; settings: HCC 2998, 48 h; for CC50: read-out: LC50 (the source's name); in short: as §1
[11] = test system: UACC-62; assay: Antiproliferative activity against human UACC62 cells after 48 hrs by SRB assay; settings: UACC-62, 48 h; for CC50: read-out: LC50 (the source's name); in short: as §1
[12] = test system: SR; assay: Antiproliferative activity against human SR cells after 48 hrs by SRB assay; in short: as §1
[13] = test system: COLO 205; assay: Antiproliferative activity against human COLO205 cells after 48 hrs by SRB assay; settings: COLO 205, 48 h; in short: as §2
[14] = test system: MCF7; assay: Antiproliferative activity against human MCF7 cells after 48 hrs by SRB assay; settings: MCF7, 48 h, read-out: LC50 (the source's name); in short: as §1
[15] = test system: MDA-MB-435; assay: Antiproliferative activity against human MDA-MB-435 cells after 48 hrs by SRB assay; settings: MDA-MB-435, 48 h, read-out: LC50 (the source's name); in short: as §1
[16] = test system: NCI-H226; assay: Antiproliferative activity against human NCI-H226 cells after 48 hrs by SRB assay; settings: NCI-H226, 48 h; for CC50: read-out: LC50 (the source's name); in short: as §1
[17] = test system: RXF 393; assay: Antiproliferative activity against human RXF393 cells after 48 hrs by SRB assay; settings: RXF 393, 48 h; in short: as §2
[18] = test system: NCI-H322M; assay: Antiproliferative activity against human NCI-H322M cells after 48 hrs by SRB assay; settings: read-out: LC50 (the source's name); in short: as §1
[19] = test system: SN12C; assay: Antiproliferative activity against human SN12C cells after 48 hrs by SRB assay; settings: read-out: LC50 (the source's name); in short: as §1
[20] = test system: SK-MEL-5; assay: Antiproliferative activity against human SK-MEL-5 cells after 48 hrs by SRB assay; settings: SK-MEL-5, 48 h; in short: as §2
[21] = test system: CAKI-1; assay: Antiproliferative activity against human Caki1 cells after 48 hrs by SRB assay; settings: CAKI-1, 48 h; in short: as §2
[22] = test system: LOX IMVI; assay: Antiproliferative activity against human LOXIMVI cells after 48 hrs by SRB assay; in short: as §1
[23] = test system: TK-10; assay: Antiproliferative activity against human TK10 cells after 48 hrs by SRB assay; settings: TK-10, 48 h; for CC50: read-out: LC50 (the source's name); in short: as §1
[24] = test system: NCI-H522; assay: Antiproliferative activity against human NCI-H522 cells after 48 hrs by SRB assay; settings: NCI-H522, 48 h; in short: as §1
[25] = test system: U-251; assay: Antiproliferative activity against human U251 cells after 48 hrs by SRB assay; settings: U-251, 48 h; in short: as §2
[26] = test system: SF-268; assay: Antiproliferative activity against human SF268 cells after 48 hrs by SRB assay; settings: SF-268, 48 h; in short: as §1
[27] = test system: HOP-92; assay: Antiproliferative activity against human HOP92 cells after 48 hrs by SRB assay; settings: HOP-92, 48 h; in short: as §1
[28] = test system: SK-MEL-2; assay: Antiproliferative activity against human SK-MEL-2 cells after 48 hrs by SRB assay; settings: SK-MEL-2, 48 h; for CC50: read-out: LC50 (the source's name); in short: as §1
[29] = test system: SNB-75; assay: Antiproliferative activity against human SNB75 cells after 48 hrs by SRB assay; settings: SNB-75, 48 h; in short: as §1
[30] = test system: HT-29; assay: Antiproliferative activity against human HT-29 cells after 48 hrs by SRB assay; settings: HT-29, 48 h, read-out: LC50 (the source's name); in short: as §1
[31] = Antiproliferative activity against human […] cells after 48 hrs by SRB assay; in short: as §1
[32] = test system: OVCAR-8; assay: Antiproliferative activity against human OVCAR8 cells after 48 hrs by SRB assay; settings: OVCAR-8, 48 h; for CC50: read-out: LC50 (the source's name); in short: as §1
[33] = test system: NCI-H460; assay: Antiproliferative activity against human NCI-H460 cells after 48 hrs by SRB assay; settings: NCI-H460, 48 h; in short: as §1
[34] = test system: Malme-3M; assay: Antiproliferative activity against human MALME-3M cells after 48 hrs by SRB assay; settings: for CC50: read-out: LC50 (the source's name); in short: as §1
[35] = test system: NCI-H23; assay: Antiproliferative activity against human NCI-H23 cells after 48 hrs by SRB assay; settings: NCI-H23, 48 h; in short: as §2
[36] = test system: HCT-116; assay: Antiproliferative activity against human HCT116 cells after 48 hrs by SRB assay; settings: HCT-116, 48 h; in short: as §2
[37] = test system: OVCAR-5; assay: Antiproliferative activity against human OVCAR5 cells after 48 hrs by SRB assay; settings: OVCAR-5, 48 h; for CC50: read-out: LC50 (the source's name); in short: as §1
[38] = test system: ACHN; assay: Antiproliferative activity against human ACHN cells after 48 hrs by SRB assay; in short: as §2
[39] = test system: M14; assay: Antiproliferative activity against human M14 cells after 48 hrs by SRB assay; settings: M14, 48 h, read-out: LC50 (the source's name); in short: as §1
[40] = read-out: LC50 (the source's name)

Work on COc1ccc(C2=NN(C(C)=O)C(c3cn(-c4ccccc4)nc3-c3ccc(Cl)cc3)C2)cc1 (centres undefined) yielded a CC50 [1] of over 100 µM, a CC50 [2] of over 100 µM and a GI50 [3] of 1.87 µM. For the same molecule, the CC50 [4] was over 100 µM, the GI50 [5] was 1.8 µM and the GI50 [6] was over 100 µM. The LC50 (concentration killing 50% of cells) [6] was over 100 µM, the CC50 [7] was over 100 µM and the CC50 [8] was over 100 µM. It also gave a GI50 [9] of 2.14 µM, a CC50 [9] of over 100 µM and a GI50 [10] of 2.21 µM. For the same molecule, the CC50 [10] was over 100 µM, the GI50 [11] was 2.4 µM and the CC50 [11] was over 100 µM. For the same molecule, the GI50 [12] was 1.57 µM, the GI50 [13] was 2.16 µM and the CC50 [14] was over 100 µM. It also gave a CC50 [15] of over 100 µM, a CC50 [16] of over 100 µM and a GI50 [17] of 1.82 µM. For the same molecule, the CC50 [18] was over 100 µM, the CC50 [19] was over 100 µM and the GI50 [20] was 1.79 µM. For the same molecule, the GI50 [21] was 1.96 µM, the GI50 [22] was 1.66 µM and the CC50 [23] was over 100 µM. It also gave a GI50 [24] of 2.2 µM, an LC50 (concentration killing 50% of tumour cells) [24] of over 100 µM and a GI50 [25] of 1.71 µM. The GI50 [26] was 4.55 µM, the LC50 [26] was over 100 µM and the GI50 [27] was 0.04 µM. For the same molecule, the CC50 [28] was over 100 µM, the GI50 [29] was 2.76 µM and the LC50 (50% lethal concentration) [29] was over 100 µM. The CC50 [30] was over 100 µM, the GI50 [31] was 1.73 µM and the LC50 (50% lethal concentration) [31] was over 100 µM. The CC50 [32] was over 100 µM, the GI50 [33] was 1.98 µM and the CC50 [34] was over 100 µM. It also gave a GI50 [35] of 1.77 µM, a GI50 [36] of 1.94 µM and a GI50 [37] of 1.81 µM. For the same molecule, the CC50 [37] was over 100 µM, the GI50 [38] was 1.82 µM and the CC50 [39] was over 100 µM.

O=C(/C=C/c1cn(-c2ccccc2)nc1-c1ccc([N+](=O)[O-])cc1)c1ccc(Cl)cc1 gave a CC50 [1] of over 100 µM, a GI50 [2] of 4.97 µM and a CC50 [2] of over 100 µM. For the same molecule, the GI50 [3] was 3.95 µM, the CC50 [3, 40] was over 100 µM and the CC50 [4] was over 100 µM. It also gave a GI50 [5] of 4.64 µM, a CC50 [5, 40] of over 100 µM and a GI50 [6] of over 100 µM. For the same molecule, the LC50 (concentration killing 50% of cells) [6] was over 100 µM, the GI50 [7] was 3.14 µM and the CC50 [7] was over 100 µM. It also gave a GI50 [8] of 0.1 µM, a CC50 [8] of over 100 µM and a GI50 [9] of 12.5 µM. It also gave a CC50 [9] of over 100 µM, a GI50 [10] of over 100 µM and a CC50 [10] of over 100 µM. For the same molecule, the GI50 [11] was 11.4 µM, the CC50 [11] was over 100 µM and the GI50 [12] was 2.76 µM. The LC50 (50% net cell kill) [12] was over 100 µM, the GI50 [13] was 2.09 µM and the CC50 [14] was over 100 µM. The CC50 [15] was over 100 µM, the GI50 [16] was 3.77 µM and the CC50 [16] was over 100 µM. For the same molecule, the GI50 [17] was 2.08 µM, the CC50 [17, 40] was 9.87 µM and the CC50 [18] was over 100 µM. For the same molecule, the CC50 [19] was over 100 µM, the GI50 [20] was over 100 µM and the CC50 [20, 40] was over 100 µM. It also gave a GI50 [21] of 4.56 µM, a CC50 [21, 40] of over 100 µM and a CC50 [22, 40] of over 100 µM. It also gave a GI50 [23] of 3.12 µM, a CC50 [23] of over 100 µM and a GI50 [24] of 6.41 µM. It also gave an LC50 (concentration killing 50% of tumour cells) [24] of over 100 µM, a GI50 [25] of 2.09 µM and a CC50 [25, 40] of over 100 µM. The GI50 [26] was 3.12 µM, the LC50 [26] was over 100 µM and the CC50 [27, 40] was over 100 µM. The GI50 [28] was 6.99 µM, the CC50 [28] was 57.9 µM and the GI50 [29] was 1.55 µM. For the same molecule, the LC50 (50% lethal concentration) [29] was 24 µM, the CC50 [30] was over 100 µM and the GI50 [31] was 1.86 µM. It also gave an LC50 (50% lethal concentration) [31] of over 100 µM, a GI50 [32] of 6.32 µM and a CC50 [32] of over 100 µM. The CC50 [33, 40] was over 100 µM, the GI50 [34] was 2.44 µM and the CC50 [34] was over 100 µM. It also gave a GI50 [35] of 4.99 µM, a CC50 [35, 40] of over 100 µM and a GI50 [36] of 2.75 µM. For the same molecule, the CC50 [36, 40] was over 100 µM, the GI50 [37] was over 100 µM and the CC50 [37] was over 100 µM. The GI50 [38] was 4.27 µM, the CC50 [38, 40] was over 100 µM and the CC50 [39] was over 100 µM.
